Bioassay records deposited in PubChem by The Scripps Research Institute Molecular Screening Center.
Shown are actives, neighbours in structure and some others; about 1.8% of the full set was active somewhere.
NPY-Y1 PAM-ag: NPY-Y1 receptor potentiators or agonists, primary screen, cell-based. Neuropeptide Y receptor type 1 (Homo sapiens), P25929. NPY-Y1 expressing cells, potentiator/agonist activation. activation, % at 3.6 µM. 220,000 compounds, 0.37% hits. AID 1304, 2008; in the data active means activation above about 33%, passing the limit was not always enough;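 further: cells stimulated with NPY at EC10 then isoproterenol at EC100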
NPY2 pot ag: NPY-Y2 potentiators or agonists, primary screen, cell-based | Neuropeptide Y receptor type 2 (Homo sapiens), P49146 | AID 1359, 2008 | cells expressing NPY-Y2, potentiator/agonist read-out | 220,000 compounds, 0.45% hits | activation, % at 3.6 µM; in the data active means activation above about 27%;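 further: cells stimulated with NPY near EC25 plus isoproterenol at EC100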
Target sequence (P49146 whole entry, looked up): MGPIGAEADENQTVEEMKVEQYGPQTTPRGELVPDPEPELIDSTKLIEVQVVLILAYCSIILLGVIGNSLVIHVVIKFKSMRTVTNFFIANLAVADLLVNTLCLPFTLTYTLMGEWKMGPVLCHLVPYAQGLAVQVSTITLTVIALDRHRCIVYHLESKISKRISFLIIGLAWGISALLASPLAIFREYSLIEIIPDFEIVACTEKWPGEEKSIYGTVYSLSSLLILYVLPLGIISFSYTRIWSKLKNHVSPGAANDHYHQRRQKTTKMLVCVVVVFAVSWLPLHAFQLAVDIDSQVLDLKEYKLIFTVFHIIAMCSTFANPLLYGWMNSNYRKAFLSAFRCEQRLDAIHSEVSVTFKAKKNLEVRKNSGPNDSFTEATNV
NPY Y1 blocker: NPY-Y1 receptor antagonists, primary screen, cell-based. Neuropeptide Y receptor type 1 (Homo sapiens), P25929. HEK293-CNG Y1 cells, membrane potential fluorescence; NPY at EC95, then isoproterenol. inhibition, % at 3.6 µM. 200,000 compounds, 1% hits;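 active means inhibition above the campaign mean inhibition of all tested compounds plus 3 SD, cut at about 20% in these data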
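Material: Y1- and CNG-channel-expressing HEK293 cells / Probe or stimulus: NPY 25 nM then isoproterenol 1 µM plus Ro 20-1724 25 µM / Doses: 3.6 µM single dose, DMSO 0.4% / Schedule: compound incubation 1 h at room temperature, readout 45 min post-stimulation / Signal: membrane potential fluorescence / Benchmarks: isoproterenol-only wells as full block versus NPY-plus-isoproterenol wells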
NPY-Y2 antag: NPY-Y2 receptor antagonists, primary screen, cell-based | NPY-Y2 expressing cells, antagonist mode | inhibition, % at 2.7 µM | 140,000 compounds, 0.99% hits; in the data active means inhibition above about 17%
Hits are given with their value; i = inactive; nt = not tested or not shown.

SMILES | NPY-Y1 PAM-ag | NPY2 pot ag | NPY Y1 blocker | NPY-Y2 antag
CCOc1ccccc1N1CCN(C2=C(NS(=O)(=O)c3cccs3)C(=O)c3ccccc3C2=O)CC1 | 50 | 43 | i | i
Cc1ccc(N=C2SC(C(=O)Nc3ccc(OC(F)(F)F)cc3)C(N)=C2C(=O)Nc2c(C)cc(C)cc2C)cc1 (stereo not given) | i | 37.0 | i | i
Cc1ccc(NC(=O)c2cc([N+](=O)[O-])ccc2NCc2cccnc2)cc1Cl | 38.7 | i | i | i
COc1ccc(C2C(C#N)=C(N)Oc3cc(C)[nH]c(=O)c32)c(OC)c1OC (stereo not given) | i | i | i | i
O=c1[nH]c2c(c(=O)[nH]1)CCC2 | i | i | i | nt
CCOC(=O)N1CCC(NC(=O)C(NC(=O)C2CCC(C)CC2)C(C)CC)CC1 (stereo not given) | i | i | i | i
Cc1cccc2c(=O)c(C(=O)N3CCCCCC3)c[nH]c12 | i | i | 20.8 | 21.6
CN1CCN(c2ccccc2NC(=O)Cc2ccc(Cl)cc2)CC1 | i | i | 22.7 | 24.0
Cc1ccccc1N=C(NOCc1ccc(Cl)cc1Cl)c1nonc1N | i | i | 33.1 | 29.6
N#Cc1c(NCCN)nc(-c2ccco2)c2c1CCCC2 | i | i | 44 | 22
CCOc1cccc(NC(=O)c2cccc(F)c2)c1 | i | i | i | nt
CCOC(=O)N1CCC(N2CCCC(C(=O)c3ccccc3OC)C2)CC1 (stereo not given) | i | i | i | nt
COc1ccccc1-c1noc(-c2ccccc2C(=O)Nc2ccccc2)n1 | i | i | 22.6 | 23.6
COc1ccccc1NC(=O)c1ccccc1-c1nc(-c2ccccc2OC)no1 | i | i | i | i
CCN(CC)CCn1c(=N)n(CCOc2ccccc2)c2ccccc21 | i | i | 30 | 35
CCOC(=O)Cn1c(=O)oc2cc(S(=O)(=O)Nc3c(C)cc(C)cc3C)ccc21 | 38 | i | i | i
O=C(NCCO)C(O)C(O)C(=O)NCCO (stereo not given) | i | i | i | nt
CC(C)Oc1cccc(C(=O)NC(=S)Nc2ccccc2)c1 | i | i | i | i
C=CCN=c1scc(-c2ccc3c(c2)NC(=O)CO3)n1/N=C(\C)c1ccccn1 | i | 34.3 | i | nt
Cc1cccc(C)c1Nc1c(-c2ccc(N3CCOCC3)cc2)nc2cnccn12 | 84.5 | 70.5 | nt | nt
COc1ccc(CNCc2cccc(Oc3ccccc3)c2)cc1 | i | i | 21.2 | nt
COc1ccc(C2C(C(=O)Nc3cc(OC)c(OC)c(OC)c3)c3ccccc3C(=O)N2C)cc1 (stereo not given) | 37 | 31 | i | nt
Cc1cc(=O)[nH]c(SCC(=O)NCCC2=CCCCC2)n1 | i | i | i | nt
CC(C)(C)NC[C@H](O)COc1nsnc1N1CCOCC1 | 118.1 | 103.6 | i | i
CCc1ccc(NC(=O)COC(=O)CN2C(=O)COc3ccccc32)cc1 | i | i | i | i
SMILES | NPY-Y1 PAM-ag | NPY2 pot ag | NPY Y1 blocker | NPY-Y2 antag
COc1ccc(N2CCN(c3oc(COc4ccc(Cl)cc4Cl)nc3C#N)CC2)cc1 | i | i | 52 | i
CCOC(=O)C1=C(c2ccccc2)NC(SCC(=O)Nc2cccc(C)c2)=C(C#N)C1c1ccco1 (stereo not given) | i | i | i | i
O=C(Cc1ccccc1)NCC(=O)OCc1ccc([N+](=O)[O-])cc1 | i | i | i | i
Cc1cccc(N2CCN(CC(O)COc3ccccc3Cl)CC2)c1 (stereo not given) | i | i | nt | nt
Cc1nn(C)cc1CN(C)C(=O)CCc1nnc(CCC2CCCCC2)o1 | i | i | i | nt
CCN1CCN(S(=O)(=O)c2ccc(Oc3ccccc3OC)cc2)CC1 | i | i | i | nt
CCOC(=O)CSc1ccc(C(=O)Nc2ccc(OC)cc2)cn1 | 74.6 | 37.3 | i | nt
COc1ccc(O)c(-c2cc(-c3cccs3)[nH]n2)c1 | 58 | 42 | i | i
O=C(Cc1cnc2ncnn2c1)N1CCc2c([nH]c3ccccc23)C1c1ccccn1 (stereo not given) | i | i | i | nt
Cc1ccccc1NC(=O)c1ccc(CN2CCC(Cc3ccccc3)CC2)cc1 | i | 38.0 | i | i
CCN(CC)C(C)C#CCC(c1ccccc1)c1ccccc1 (stereo not given) | i | i | nt | nt
O=C(NC1CCCCCCC1)C1c2ccccc2C(=O)N1Cc1cccs1 (stereo not given) | i | i | 33.2 | 31.0
N#C/C(=N\Nc1ccc([N+](=O)[O-])cc1)C(=N)N1CCOCC1 | i | i | nt | nt
CC1=C(C(=O)OCc2ccc(C)cc2)C(c2ccc(O)c([N+](=O)[O-])c2)NC(=O)N1 (stereo not given) | i | i | i | nt
O=C(C1CCN(Cc2ccc(OCc3ccccc3)cc2)CC1)N1CCCC1 | i | i | i | i
CCOC(=O)c1c(C)c2c(n1C)CCC/C2=N\O | i | i | 39 | 32
CCOC(=O)Cc1csc(NC(=O)c2c(O)c3c(n(CC(C)C)c2=O)CCCC3)n1 | i | i | nt | nt
Cc1ccccc1OCC(O)CN(Cc1ccccc1O)C1CCCCC1 (stereo not given) | i | i | 20.3 | nt
CCOC(=O)CSc1ccc(C(=O)Nc2ccc(Cl)cc2)cn1 | i | i | i | nt
CCC(=O)N1CCN(c2ccccc2NC(=O)COc2cc(C)ccc2C(C)C)CC1 | i | i | 30.5 | 22.0
Cc1noc(C)c1CSc1nc2ccccc2c(=O)n1-c1ccccc1 | i | i | 23.6 | 17.8
Cc1ccccc1Nc1c(-c2cccnc2)nc2cccc(C)n12 | 39 | 29 | i | nt
Cc1ccc(NC(=S)NCCN(C2CCCCC2)C2CCCC2)cc1 | i | i | i | nt
Cc1noc(C)c1CSc1nc2sc(C)c(C)c2c(=O)n1-c1ccccc1 | i | i | i | i
CCOc1ccc(NC(=O)CN(C)S(=O)(=O)c2ccc3c(c2)CCC(=O)N3)cc1 | i | i | nt | nt
SMILES | NPY-Y1 PAM-ag | NPY2 pot ag | NPY Y1 blocker | NPY-Y2 antag
COc1ccc2c(c1OC)C(=O)N1c3ccccc3C(=O)N(c3ccccc3)C21 (stereo not given) | i | i | i | 23
COc1ccc2c(c1OC)C(=O)N1c3ccccc3C(=O)N(c3ccc(F)cc3)C21 (stereo not given) | i | i | 52 | i
C=CCN=c1scc(-c2ccc(F)cc2)n1/N=C/c1ccccn1 | 59.8 | 33.1 | i | i
Cc1ccc(N=C(NOCc2ccc(Cl)cc2Cl)c2nonc2N)c(C)c1 | i | i | 31.6 | 20.8
COC(=O)C1=CN(C2CC2)C=C(C(=O)OC)C1c1ccc(C(F)(F)F)cc1 | i | i | 21 | nt
CCCN(CCC)C1=CC(=[N+]2CCCC2)CC(C)(C)C1 | i | i | 34.1 | 24.2
O=C1C(NS(=O)(=O)c2cccs2)=C(N2CCN(Cc3ccccc3)CC2)C(=O)c2ccccc21 | 60 | 40 | nt | nt
Cc1ccc(OCCN2CCN(c3ncnc4sc(C)c(C)c34)CC2)cc1 | i | i | i | i
CC(NC(=O)C(=O)NN=C1CCCC1)c1ccccc1 (stereo not given) | i | i | i | nt
Cn1cc(C(=O)N/N=C/C2=C(N3CCOCC3)C(=C\c3ccccc3)/CC2)ccc1=O | i | i | i | i
N#Cc1nc(-c2ccco2)oc1N1CCC(Cc2ccccc2)CC1 | i | i | 20.8 | 20.4
CC/C(=N\Nc1ccc([N+](=O)[O-])cc1)c1ccccc1 | i | i | i | nt
